Structures are written as SMILES. pIC50: −log10 of the molar value. Calls of active or inactive are those of the source. No cut-off for these calls is given here.

Series [1] deals with T1, Phospholipase A2 (Homo sapiens, UniProt P04054). Put plainly: Inhibition of PLA2 (unknown origin) using soybean phosphatidylcholine as substrate preincubated for 30 mins followed incubated for 60 mins after substrate addition by microplate reader relative to control. Put shortly:
(§1)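 PLA2 (4 μg/L in PBS) was preincubated 30 min at 37 °C with inhibitor in 125 mM Tris. Substrate was then added for 60 min: soybean phosphatidylcholine with Tris, CaCl₂, sodium deoxycholate and 0.5% Triton X-100. Liberated free fatty acids were quantified colorimetrically at OD550. Results are % inhibition versus enzyme without inhibitor, n = 3.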
Target sequence in this assay (P04054 whole entry): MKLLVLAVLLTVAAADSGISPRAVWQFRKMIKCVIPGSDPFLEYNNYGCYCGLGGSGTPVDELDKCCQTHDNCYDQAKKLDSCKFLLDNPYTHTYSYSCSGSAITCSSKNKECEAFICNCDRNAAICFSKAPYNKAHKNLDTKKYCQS

In series [2] the target is T2, Transient receptor potential cation channel subfamily M member 8 (Homo sapiens, UniProt Q7Z2W7). The series can be described thus: Inhibition of human TRPM8 expressed in HEK293T cells assessed as blocked of menthol-activated current at 10 uM by whole cell patch clamp electrophysiology relative to control. In kind it is cell-based. The gist of the method: (§2)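 Whole-cell patch clamp was run at room temperature on HEK293T cells transiently cotransfected with human TRPM8 plus GFP, 24–48 h before recording. ECS was 145 NaCl, 5.6 KCl, 2 MgCl₂, 1.2 CaCl₂, 10 HEPES, pH 7.2. Current was activated with 1 mM menthol, and compound was perfused at least 60 s after it stabilized. Inhibition was calculated relative to stable agonist current minus residual current; n = 3–6.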
In general terms: Patch clamp records ionic current or voltage across a cell membrane.
Target sequence in this assay (Q7Z2W7 whole entry, looked up, the tested form may be a part): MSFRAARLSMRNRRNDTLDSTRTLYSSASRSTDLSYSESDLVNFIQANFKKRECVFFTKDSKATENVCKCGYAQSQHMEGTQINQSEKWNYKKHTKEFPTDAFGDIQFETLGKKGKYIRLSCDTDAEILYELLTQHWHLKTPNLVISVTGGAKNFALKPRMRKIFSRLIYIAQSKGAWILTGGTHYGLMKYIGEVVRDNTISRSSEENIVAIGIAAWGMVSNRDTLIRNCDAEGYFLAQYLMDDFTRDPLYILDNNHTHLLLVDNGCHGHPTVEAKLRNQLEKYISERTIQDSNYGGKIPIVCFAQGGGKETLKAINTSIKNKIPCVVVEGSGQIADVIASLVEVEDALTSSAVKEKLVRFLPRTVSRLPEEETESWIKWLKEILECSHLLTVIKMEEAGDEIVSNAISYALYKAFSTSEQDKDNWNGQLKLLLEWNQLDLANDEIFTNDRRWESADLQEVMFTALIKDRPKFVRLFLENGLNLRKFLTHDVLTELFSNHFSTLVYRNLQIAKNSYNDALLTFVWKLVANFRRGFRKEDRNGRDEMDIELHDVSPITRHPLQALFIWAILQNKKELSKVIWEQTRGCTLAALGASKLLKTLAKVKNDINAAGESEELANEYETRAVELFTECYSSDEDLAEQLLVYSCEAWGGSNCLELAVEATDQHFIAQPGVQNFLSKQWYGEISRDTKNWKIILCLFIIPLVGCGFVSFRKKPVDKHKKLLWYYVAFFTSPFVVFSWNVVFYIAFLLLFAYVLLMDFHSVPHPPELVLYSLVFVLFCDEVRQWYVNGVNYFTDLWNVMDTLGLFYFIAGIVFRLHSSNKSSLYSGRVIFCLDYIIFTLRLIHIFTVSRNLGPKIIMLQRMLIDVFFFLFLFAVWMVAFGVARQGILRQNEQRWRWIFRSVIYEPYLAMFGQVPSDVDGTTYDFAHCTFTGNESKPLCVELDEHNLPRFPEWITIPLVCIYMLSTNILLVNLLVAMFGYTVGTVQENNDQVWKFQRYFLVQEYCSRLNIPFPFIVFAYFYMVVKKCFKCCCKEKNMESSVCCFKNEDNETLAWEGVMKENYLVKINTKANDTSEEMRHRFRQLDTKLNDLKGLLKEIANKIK

The target of series [3] is T1, Phospholipase A2. Put plainly: Inhibition of PLA2 (unknown origin) using soybean phosphatidylcholine as substrate at 10 uM preincubated for 30 mins followed incubated for 60 mins after substrate addition by microplate reader relative to control. The gist of the method: as §1
Target sequence in this assay (P04054 23-148 limits assumed): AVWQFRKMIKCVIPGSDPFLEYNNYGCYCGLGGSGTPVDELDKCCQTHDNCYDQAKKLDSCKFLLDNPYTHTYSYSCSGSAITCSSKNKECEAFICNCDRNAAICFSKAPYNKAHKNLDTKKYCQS
For series [4], the target named is T1, Phospholipase A2. Put plainly: Inhibition of PLA2 (unknown origin) using soybean phosphatidylcholine as substrate at 3 uM preincubated for 30 mins followed incubated for 60 mins after substrate addition by microplate reader relative to control. Put shortly: as §1
Target sequence in this assay (P04054 23-148 limits assumed): as above
Series [5] has as its system SH-SY5Y. The series can be described thus: Cytotoxicity against human SH-SY5Y cells assessed as toxicity at 30 uM incubated for 24 hrs by CCK-8 assay. In kind it is cell-based. The gist of the method: (§3)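 SH-SY5Y cells were seeded at 2 × 10⁴ per well and grown 12 h at 37 °C. They were then treated with compound (1–30 μM) under normoxic, normal-glucose conditions for 24 h. CCK-8 (10%) was added for 2 h at 37 °C and OD450 read. Viability was taken relative to untreated control after blank subtraction, with three replicate wells.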

Series [6] deals with Transient receptor potential cation channel subfamily M member 2 (Homo sapiens, UniProt O94759). Put plainly: Inhibition of human TRPM2 expressed in HEK293T cells assessed as suppression of H2O2-induced calcium flux at 1 uM measured after 30 mins by Fluo-3/AM assay. In kind it is cell-based.
Sequence of Transient receptor potential cation channel subfamily M member 2 (O94759 whole entry): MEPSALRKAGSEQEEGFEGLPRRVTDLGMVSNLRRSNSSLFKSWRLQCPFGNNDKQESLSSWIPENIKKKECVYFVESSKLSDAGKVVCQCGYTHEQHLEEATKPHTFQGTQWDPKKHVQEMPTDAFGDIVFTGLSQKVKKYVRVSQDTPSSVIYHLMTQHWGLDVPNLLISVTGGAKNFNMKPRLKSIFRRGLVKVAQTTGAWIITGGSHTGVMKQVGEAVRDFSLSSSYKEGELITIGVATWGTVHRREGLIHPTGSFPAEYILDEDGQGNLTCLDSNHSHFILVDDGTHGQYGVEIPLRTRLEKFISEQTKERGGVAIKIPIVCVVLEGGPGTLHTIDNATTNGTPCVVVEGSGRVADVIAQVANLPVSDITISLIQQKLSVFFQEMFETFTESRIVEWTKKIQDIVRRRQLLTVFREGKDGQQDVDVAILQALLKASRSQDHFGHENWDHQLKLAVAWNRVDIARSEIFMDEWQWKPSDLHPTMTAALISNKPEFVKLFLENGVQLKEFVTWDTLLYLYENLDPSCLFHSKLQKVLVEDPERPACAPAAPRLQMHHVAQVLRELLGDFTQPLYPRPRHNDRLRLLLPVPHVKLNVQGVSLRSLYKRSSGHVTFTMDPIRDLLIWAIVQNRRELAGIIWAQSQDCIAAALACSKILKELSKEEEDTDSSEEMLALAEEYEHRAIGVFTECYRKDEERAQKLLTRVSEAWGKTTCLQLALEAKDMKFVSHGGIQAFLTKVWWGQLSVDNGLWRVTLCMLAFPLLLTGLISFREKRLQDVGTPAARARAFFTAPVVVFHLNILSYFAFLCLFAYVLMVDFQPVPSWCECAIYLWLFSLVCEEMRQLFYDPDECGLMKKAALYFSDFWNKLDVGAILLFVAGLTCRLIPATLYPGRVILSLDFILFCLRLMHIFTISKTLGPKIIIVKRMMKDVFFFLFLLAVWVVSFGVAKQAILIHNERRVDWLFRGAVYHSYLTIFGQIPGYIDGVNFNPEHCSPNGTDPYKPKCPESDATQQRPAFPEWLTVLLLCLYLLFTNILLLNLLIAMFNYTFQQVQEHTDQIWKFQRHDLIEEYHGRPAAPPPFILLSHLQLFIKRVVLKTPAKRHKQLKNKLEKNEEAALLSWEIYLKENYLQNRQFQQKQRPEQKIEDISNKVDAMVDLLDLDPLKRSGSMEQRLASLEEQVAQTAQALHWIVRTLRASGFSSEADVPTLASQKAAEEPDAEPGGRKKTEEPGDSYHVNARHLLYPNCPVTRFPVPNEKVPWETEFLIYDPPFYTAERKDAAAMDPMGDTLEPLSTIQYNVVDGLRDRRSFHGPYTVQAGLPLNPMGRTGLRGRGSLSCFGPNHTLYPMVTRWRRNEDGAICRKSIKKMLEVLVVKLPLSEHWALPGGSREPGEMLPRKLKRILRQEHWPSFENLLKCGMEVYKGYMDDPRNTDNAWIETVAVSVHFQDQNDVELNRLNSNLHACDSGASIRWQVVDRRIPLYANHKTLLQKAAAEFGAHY
The target of series [7] is T2, Transient receptor potential cation channel subfamily M member 8. The series can be described thus: Inhibition of human TRPM8 expressed in HEK293T cells assessed as blocked of menthol-activated current at 3 uM by whole cell patch clamp electrophysiology relative to control. Format: cell-based. The gist of the method: as §2
Target sequence in this assay (Q7Z2W7 whole entry, looked up, the tested form may be a part): as the sequence (Q7Z2W7 whole entry, looked up, the tested form may be a part) above
Series [8] deals with Mus musculus. The series can be described thus: Neuroprotective activity in mouse model of transient middle cerebral artery occlusion-induced cerebral ischemia-reperfusion injury assessed as reduction in infarct volume at 0.3 mg/kg, iv treated for 3 hrs after onset of reperfusion by TTC staining based assay (reference value: 52 +/- 1.7%). Format: functional. More on the design: scale not given: the % may be the effect or the level left.

In series [9] the test system is Mus musculus. The series can be described thus: Neuroprotective activity in mouse model of transient middle cerebral artery occlusion-induced cerebral ischemia-reperfusion injury assessed as reduction neurological score at 3 mg/kg, iv treated for 3 hrs after onset of reperfusion by TTC staining based assay (reference value: 2.4 +/- 0.5). In kind it is functional.

Series [10] has as its system SH-SY5Y. The series can be described thus: Neuroprotective activity against oxygen glucose deprivation/reperfusion-induced cell death in human SH-SY5Y cells assessed as cell viability at 3 uM […] by CCK8 assay relative to control. In kind it is functional. Conditions: read-out: Activity. (Tetrazolium dyes change colour on reduction, which living cells bring about.)

Series [11] has as its system Mus musculus. Put plainly: Neuroprotective activity in mouse model of transient middle cerebral artery occlusion-induced cerebral ischemia-reperfusion injury assessed as reduction in infarct volume at 3 mg/kg, iv treated for 3 hrs after onset of reperfusion by TTC staining based assay (reference value: 57.6 +/- 4.9%). Format: functional. More on the design: scale not given: the % may be the effect or the level left.

Series [12] deals with Mus musculus. The series can be described thus: Neuroprotective activity in mouse model of transient middle cerebral artery occlusion-induced cerebral ischemia-reperfusion injury assessed as reduction in infarct volume at 1 mg/kg, iv treated for 3 hrs after onset of reperfusion by TTC staining based assay (reference value: 52 +/- 1.7%). Format: functional. More on the design: scale not given: the % may be the effect or the level left.

In series [13] the test system is SH-SY5Y. Put plainly: Cytotoxicity against human SH-SY5Y cells assessed as cell viability under normoxic/normal sugar condition at 10 to 30 uM by CCK-8 assay. To be noted: dose 10-30 µM. Format: cell-based. Put shortly: as §3
In series [14] the test system is Mus musculus. Put plainly: Neuroprotective activity in mouse model of transient middle cerebral artery occlusion-induced cerebral ischemia-reperfusion injury assessed as reduction neurological score at 0.3 mg/kg, iv treated for 3 hrs after onset of reperfusion by TTC staining based assay relative to control. Format: functional, organism-based.
Series [15] has as its system Mus musculus. Put plainly: Neuroprotective activity in mouse model of transient middle cerebral artery occlusion-induced cerebral ischemia-reperfusion injury assessed as reduction neurological score at 1 mg/kg, iv treated for 3 hrs after onset of reperfusion by TTC staining based assay relative to control. In kind it is functional, organism-based.
Series [16] concerns the target T2, Transient receptor potential cation channel subfamily M member 8. Put plainly: Inhibition of human TRPM8 expressed in HEK293T cells assessed as blocked of menthol-activated current by whole cell patch clamp electrophysiology relative to control. In kind it is cell-based. Put shortly: as §2
Target sequence in this assay (Q7Z2W7 whole entry, the tested form may be a part): as the sequence (Q7Z2W7 whole entry, looked up, the tested form may be a part) above

The pIC50 is the IC50 on a negative log10 scale, so that one unit is a factor of ten. Usually inhibition stands for the relative decrease from the control value, in per cent. The compound `CCCCCc1ccc(/C=C/C(=O)Nc2ccccc2C(=O)O)cc1` had a pIC50 at Phospholipase A2 [1] of 4.66. In addition, the inhibition in [2] is 62.2%; against Phospholipase A2 [3], 40.4%; on Phospholipase A2 [4] it was 23.4%; in series [6] it was above 45%; in series [7] it was 39.3%. In addition, the Activity in the series on SH-SY5Y [5] is below 10%.

Regarding `CC1=NN(c2ccccc2)C(=O)C1` [EDARAVONE], the Activity in the series with Mus musculus [8] is given as 46.2%; with Mus musculus [9], 1.6; with Mus musculus [11], 39%; in the series on Mus musculus [12], 43.9%; in the series on SH-SY5Y [13], “Non-Toxic”. In addition, the viability at 3 µM with SH-SY5Y [10] turned out to be 81.2%. The outcome in the series with Mus musculus [14] and in the series with Mus musculus [15] was inactive.

For the compound `COc1cccc(NC(=O)/C=C/c2ccc(Cl)cc2)c1`, the pIC50 in series [16] is below 5.00.
